The text below walks through data of the M2OR odorant receptor database.
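Note: active if original authors judged signal statistically different from baseline.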

One assay addresses T1, OR2M7 (Homo sapiens) (UniProt Q8NG81).
T1 sequence (whole entry): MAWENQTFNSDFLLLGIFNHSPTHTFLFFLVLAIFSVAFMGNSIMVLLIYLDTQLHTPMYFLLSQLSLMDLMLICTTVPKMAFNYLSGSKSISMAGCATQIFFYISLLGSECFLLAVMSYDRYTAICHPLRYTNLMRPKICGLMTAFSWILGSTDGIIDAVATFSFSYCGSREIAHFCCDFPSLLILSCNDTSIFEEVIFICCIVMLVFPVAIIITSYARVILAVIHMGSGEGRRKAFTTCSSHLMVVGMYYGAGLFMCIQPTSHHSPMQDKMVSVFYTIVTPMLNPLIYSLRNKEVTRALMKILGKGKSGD
The settings on record: stereoisomer not certain. The essentials:
(§1)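 Transient luciferase assays in mammalian cell lines were common, though methods varied by source. The values come from published papers and their supplementary material, with extra details from the original authors when needed. Responsive refers to a measured signal the original authors judged statistically different from baseline, and non-responsive (inactive) to the remainder.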
For the compound `CCCCC(S)C(C)CO` (stereo not drawn), the “odorant receptor agonist call” value was “inactive”.

In the case of `CC(=O)OCc1ccccc1`, the “odorant receptor agonist call” value is “inactive”.

On to `CC1=NC(C)C(C)S1` (stereo not drawn), for which the “odorant receptor agonist call” value was “inactive”.

On to `CC(=O)c1c(C)c([N+](=O)[O-])c(C(C)(C)C)c([N+](=O)[O-])c1C`, for which the “odorant receptor agonist call” value was “inactive”.

For a further assay, the target named is T2, OR2S2 (Homo sapiens) (UniProt Q9NQN1).
T2 sequence (whole entry): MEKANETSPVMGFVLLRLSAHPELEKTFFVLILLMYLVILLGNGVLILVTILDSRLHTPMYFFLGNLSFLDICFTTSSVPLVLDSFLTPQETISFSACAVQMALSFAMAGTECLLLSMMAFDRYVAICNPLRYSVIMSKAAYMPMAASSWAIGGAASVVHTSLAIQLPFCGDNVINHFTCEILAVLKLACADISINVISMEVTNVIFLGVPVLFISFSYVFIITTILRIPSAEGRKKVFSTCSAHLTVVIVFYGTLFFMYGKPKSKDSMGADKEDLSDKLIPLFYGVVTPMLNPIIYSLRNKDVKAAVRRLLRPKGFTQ
The note with it: stereoisomer not certain. The essentials: as §1
For `CCCCC(S)C(C)CO` (stereo not drawn), the “odorant receptor agonist call” value was “inactive”.

`CC1=NC(C)C(C)S1` (stereo not drawn): the “odorant receptor agonist call” value was “inactive”.

With `CC(=O)c1c(C)c([N+](=O)[O-])c(C(C)(C)C)c([N+](=O)[O-])c1C`, the “odorant receptor agonist call” value is “inactive”.

The target of the next assay is T3, OR2T1 (Homo sapiens) (UniProt O43869).
T3 sequence (whole entry): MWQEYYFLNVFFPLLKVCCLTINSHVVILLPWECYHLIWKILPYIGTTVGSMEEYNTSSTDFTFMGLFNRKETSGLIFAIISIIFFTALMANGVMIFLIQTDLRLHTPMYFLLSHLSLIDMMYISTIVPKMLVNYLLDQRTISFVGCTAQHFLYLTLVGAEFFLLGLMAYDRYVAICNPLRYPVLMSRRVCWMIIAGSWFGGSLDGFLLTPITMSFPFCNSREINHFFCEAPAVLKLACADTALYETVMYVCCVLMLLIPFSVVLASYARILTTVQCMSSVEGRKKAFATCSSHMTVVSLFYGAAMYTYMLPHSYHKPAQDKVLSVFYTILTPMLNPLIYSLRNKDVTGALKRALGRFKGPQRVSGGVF
The note with it: stereoisomer not certain. The gist of the method:
as §1
As for `CCCCC(S)C(C)CO` (stereo not drawn), the “odorant receptor agonist call” value is “inactive”.

With `CC1=NC(C)C(C)S1` (stereo not drawn), the “odorant receptor agonist call” value was “inactive”.

Turning to `CC(=O)c1c(C)c([N+](=O)[O-])c(C(C)(C)C)c([N+](=O)[O-])c1C`, the “odorant receptor agonist call” value was “inactive”.

For another assay, the target named is T4, OR2T10 (Homo sapiens) (UniProt Q8NGZ9).
T4 sequence (whole entry): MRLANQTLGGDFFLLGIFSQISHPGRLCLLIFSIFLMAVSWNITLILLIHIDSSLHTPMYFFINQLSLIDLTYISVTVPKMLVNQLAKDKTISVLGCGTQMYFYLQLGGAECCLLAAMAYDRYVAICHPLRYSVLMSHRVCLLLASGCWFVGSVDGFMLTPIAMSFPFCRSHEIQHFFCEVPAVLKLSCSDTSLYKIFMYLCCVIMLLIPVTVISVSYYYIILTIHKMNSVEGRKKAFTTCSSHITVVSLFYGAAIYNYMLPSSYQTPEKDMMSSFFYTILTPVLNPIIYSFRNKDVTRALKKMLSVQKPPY
The note with it: stereoisomer not certain. The gist of the method:
as §1
Consider `CCOC(=O)CC1(C)OCCO1`, for which the “odorant receptor agonist call” value was “inactive”.

In the case of `CC(CC=O)c1ccc(C(C)(C)C)cc1` (stereo not drawn), the “odorant receptor agonist call” value was “inactive”.

Take `CCCCC(S)C(C)CO` (stereo not drawn): the “odorant receptor agonist call” value is “inactive”.

On to `C=CC(C)(CCC=C(C)C)OC(C)=O` (stereo not drawn), for which the “odorant receptor agonist call” value is “inactive”.

Regarding `CC(C)CCCC(C)(C)O`, the “odorant receptor agonist call” value is “inactive”.

With `C=CC(C)(O)CCC=C(C)CCC=C(C)C` (stereo not drawn), the “odorant receptor agonist call” value was “inactive”.

On to `CC(=O)C=CC1=C(C)CCCC1(C)C`, for which the “odorant receptor agonist call” value is “inactive”.

On to `CC(=O)OCc1ccccc1`, for which the “odorant receptor agonist call” value was “inactive”.

As to `CC(C)=CCCC(C)CC=O` (stereo not drawn), the “odorant receptor agonist call” value is “inactive”.

In the case of `CCC(=O)C=CC1C(C)=CCCC1(C)C` (stereo not drawn), the “odorant receptor agonist call” value is “inactive”.

Consider `OCc1ccccc1`, for which the “odorant receptor agonist call” value was “inactive”.

Consider `CCC=C(C)C(O)CCCCC` (stereo not drawn), for which the “odorant receptor agonist call” value is “inactive”.

Consider `CCCCCC1COCCC1OC(C)=O` (stereo not drawn), for which the “odorant receptor agonist call” value is “inactive”.

Take `CCCC(C)C(=O)OCC` (stereo not drawn): the “odorant receptor agonist call” value was “inactive”.

With `COc1ccc(C)cc1`, the “odorant receptor agonist call” value is “inactive”.

On to `CCCCC1CCC(=O)O1` (stereo not drawn), for which the “odorant receptor agonist call” value was “inactive”.

Take `CCCCCC1C(=O)CCC1CC(=O)OC` (stereo not drawn): the “odorant receptor agonist call” value is “inactive”.

Take `CC1=CCC2CC1C2(C)C` (stereo not drawn): the “odorant receptor agonist call” value was “inactive”.

`COC1CC2CC1C1CC(C=O)CC21` (stereo not drawn): the “odorant receptor agonist call” value is “inactive”.

Take `CC1CC(C)(c2ccccc2)CO1` (stereo not drawn): the “odorant receptor agonist call” value is “inactive”.

On to `CCCCCCCCC(OC(C)=O)OC(C)=O`, for which the “odorant receptor agonist call” value is “inactive”.

`Cc1ccc(C(C)C)cc1O`: the “odorant receptor agonist call” value was “inactive”.

Take `CC1=NC(C)C(C)S1` (stereo not drawn): the “odorant receptor agonist call” value is “inactive”.

Take `Cc1occc(=O)c1OC(=O)C(C)C`: the “odorant receptor agonist call” value was “active”.

Regarding `CC(C)(C)C1CCCCC1OCCCCO` (stereo not drawn), the “odorant receptor agonist call” value is “inactive”.

With `CC(=O)c1c(C)c([N+](=O)[O-])c(C(C)(C)C)c([N+](=O)[O-])c1C`, the “odorant receptor agonist call” value was “inactive”.

For `CCc1ccc(CC(C)(C)C=O)cc1`, the “odorant receptor agonist call” value is “inactive”.

Regarding `C=CCOC(=O)COCCC(C)C`, the “odorant receptor agonist call” value is “inactive”.
